# Screens: PubChem, Broad Institute
# Cneo AK release: Cryptococcus neoformans cell lysis inducers, primary screen, AK release luminescence, single concentration. 360,000 compounds, 0.2% hits. lysis activity, % at 15 µM. C. neoformans lysis, adenylate kinase release luminescence, 4 h; normalised: neutral wells 0, clomiphene wells 100;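 active means mean lysis activity across replicates of at least 80%, whatever share of replicates individually reach that level; inactive means mean lysis activity below 80%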
#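 Material – log-phase Cryptococcus neoformans yeast cells · Input – 5 × 10^6 yeast cells/mL · Medium – fresh YPD growth medium · Doses – single compound concentration per well · Timing – static 4 h at 37 °C with compound, 1 h detection · Detection – adenylate kinase release luminescence · Read-out – signal increase indicating cell lysis · Control set – Clomiphene as positive lysis control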
# XiGFP reactiv: activators of inactive X chromosome reactivation, primary screen, imaging, XiGFP fibroblasts, GFP high-content imaging, set 2. XiGFP mouse fibroblasts, % GFP-positive cells imaging, 3 d; cells co-treated with 5-aza-dC sensitizer; scaled so ellipticine positive control = 100%. activation, % at 7.58 µM. 360,000 compounds, 0.055% hits;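 active means mean normalized replicate activation at least 10% and every replicate at or above 10%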;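 further: 0% = median of on-plate neutral control wells and 100% = ellipticine 6 µM median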
#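 Assay system – SV40-immortalized XiGFP fibroblast cells, line 68-5-11 · Buffer or medium – DMEM supplemented with 5-aza-dC as sensitizing agent · Dosing – one concentration, pinned · Benchmarks – positive control ellipticine, 6 µM final · Times – 3 days compound exposure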
# DENV2 CPE: inhibitors of DENV2 cytopathic effect, primary screen, cell-based, plate reader, single concentration; DENV2-infected cells, cytopathic effect rescue; CPE inhibition, % at 9.99 µM; 350,000 compounds, 1.7% hits; in the data active means CPE inhibition above about 20%, passing the limit was not always enough; tested in BHK-21 cells;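 further: 0% = median of neutral control wells and 100% = median of positive control wells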
# C2C12 statin: suppressors of statin myotoxicity in C2C12 myotubes, primary screen, cell-based, single point, plate reader; C2C12 myotubes + simvastatin, ATP luminescence, 48 h; scaled: DMSO 0, geranylgeraniol control 100; rescue of ATP level, % at 7.49 µM; 330,000 compounds, 0.78% hits;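 active means mean ATP rescue above about 67%, or every replicate alone reaching that limit, limit read from the data, passing the limit was not always enough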;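 further: myotubes were challenged with 10 µM simvastatin during compound exposure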
# * = called active by the depositor; ? = inconclusive; . = no result shown; ! = a repeat was not active. In the library only some 2.1% were active in any assay of this set; here they are far more common.
SMILES,Cneo AK release,XiGFP reactiv,DENV2 CPE,C2C12 statin
CC(NC(=O)COc1ccccc1)C(c1ccccc1)N1CCN(C)CC1 (stereo not given),3.8,.,.,90.3*
CC(C)C[C@H]1CN(CCCC[C@H]2CNC(=O)C(=O)N2CCC2CCCCC2)C(=O)C(=O)N1CCc1ccccc1,.,0.0,-4.9,.
CCCNC(=O)N1CC2(C1)CN(C(=O)Nc1ccc(F)cc1)[C@@H](CO)c1[nH]c3cc(OC)ccc3c12,.,0.0,8.5,.
CCC(=O)N[C@@H]1CC[C@@H](CC(=O)OC)O[C@@H]1CO,-2.5,0.0,-2.5,6.2
COc1cccc(S(=O)(=O)Nc2ccc3c(c2)[C@@H]2C[C@H](CC(=O)NCc4ccc(Cl)cc4)O[C@@H](CO)[C@@H]2O3)c1,3.5,0.0,6.2,-1.7
C[C@@H]1CN([C@@H](C)CO)C(=O)Cc2cc(NS(C)(=O)=O)ccc2O[C@H]1CN(C)Cc1ccc(Oc2ccccc2)cc1,3.0,0.0,29.8*,2.8
Cc1ccc(S(=O)(=O)N(C)C[C@H]2Oc3ccc(NC(=O)Nc4cccc5ccccc45)cc3CC(=O)N([C@@H](C)CO)C[C@H]2C)cc1,-0.3,0.0,-2.1,30.9
O=C(CN1CCOCC1)Nc1cc(C(F)(F)F)ccc1Cl,-2.6,0.1,7.7,2.3
C/C=C/C(=O)OCC(=O)NC(=O)NC(C)C,-2.0,.,.,100.8*
Oc1c(C(Nc2cccc(C(F)(F)F)c2)c2ccncc2)ccc2cccnc12 (stereo not given),.,1.1,-3.5,.
C[C@H]1CN([C@@H](C)CO)S(=O)(=O)c2ccc(C#Cc3ccc(F)cc3)cc2O[C@H]1CN(C)C(=O)CN(C)C,-1.0,-1.1,3.3,-12.6
C[C@@H]1CN([C@@H](C)CO)C(=O)c2cccc(NC(=O)C3CCCCC3)c2O[C@@H]1CN(C)C(=O)Nc1ccc(C(F)(F)F)cc1,3.5,-0.1,-10.1,-17.9
COc1ccc2c3c(n(C)c2c1)[C@H](CO)N(C(=O)CN1CCOCC1)CC31CCN(C(=O)Nc2cccc(F)c2)CC1,.,?,32.6*,.
CCC(=O)N1[C@@H]2c3cccc(=O)n3C[C@@H]2[C@@H](CO)[C@@H]1C(=O)N1CCc2ccccc2C1,-2.7,0.1,-8.5,3.5
COc1ccccc1CNC(=O)[C@@H](NC(=O)C1CCN(C(=O)[C@@H]2CCCN2)CC1)C(C)C,0.1,.,-1.6,1.2
Cn1c(=O)c2c(ncn2CC(=O)NCc2cccnc2)n(C)c1=O,3.3,.,.,106.5*
CCC(=O)c1cn(CC(=O)Nc2cccc(C)c2C)c2ccccc12,-1.8,0.2,4.2,-24.6
OCCN1CCN(c2nc3ccccc3nc2-c2ccccc2)CC1,.,-0.2,-3.8,0.6
C[C@@H]1CN([C@H](C)CO)C(=O)Cc2cc(NC(=O)CCC(F)(F)F)ccc2O[C@H]1CN(C)Cc1ccc(Oc2ccccc2)cc1,-1.2,0.0,3.4,102.3*
COCC(=O)Nc1ccc2c(c1)OC[C@@H](C)N(C(=O)Cc1cccnc1)C[C@H](C)[C@@H](OC)CN(C)C2=O,91.8*,0.0,49.0*,-1.5
C[C@@H]1CN([C@@H](C)CO)C(=O)Cc2cc(NC(=O)Nc3cccc4ccccc34)ccc2O[C@H]1CN(C)Cc1ccccc1,1.6,0.0,20.4*,26.5
C[C@@H]1CN([C@@H](C)CO)C(=O)Cc2cc(N(C)C)ccc2O[C@@H]1CN(C)Cc1ccc(C(F)(F)F)cc1,8.7,0.0,26.5*,56.3
C=CCn1c(COc2cccc3cccnc23)nnc1SCC(=O)O,-2.9,.,.,105.3*
COc1ccc(C2NC(=S)NC3=C2CCc2cc(OC)ccc23)cc1 (stereo not given),2.6,.,.,89.9*
COc1ccc(CNC(=O)CCOc2ccc(C(C)(C)C)cc2)cc1,0.6,.,.,104.3*
SMILES,Cneo AK release,XiGFP reactiv,DENV2 CPE,C2C12 statin
C[C@@H]1CN([C@H](C)CO)C(=O)c2cc(NS(=O)(=O)c3cccs3)ccc2O[C@@H](C)CCCCO[C@H]1CN(C)Cc1ccc2c(c1)OCO2,12.0,0.2,54.6*,.
Cc1ccc(/C=N/Nc2ccc(C(=O)O)cc2)o1,.,0.0,.,.
CCOC(=O)C1=NN(C(=O)Cc2ccccc2)C(O)(c2ccc(Cl)cc2)C1 (stereo not given),2.7,0.0,.,139.2*
CC(C)NC(=O)N(C)C[C@H]1OCc2cnnn2CCCC(=O)N([C@H](C)CO)C[C@@H]1C,-3.4,-0.1,91.8*!,1.6
CCS(=O)(=O)N[C@@H]1C=C[C@H](CC(=O)Nc2ccc(-c3ccccc3)cc2)O[C@@H]1CO,21.8,0.4,70.3*,-8.1
N#C[C@H]1N[C@H](CO)[C@H]1c1ccc(C#Cc2ccc(F)cc2)cc1,-1.0,0.3,55.4*,7.1
COCC(=O)N1C[C@H](C)[C@H](OC)CN(C)C(=O)c2ccc(NC(=O)Nc3ccccc3)cc2OC[C@@H]1C,-6.7,0.5,19.5,14.9
CO[C@H](CN(C)C(=O)C1CCOCC1)[C@H](C)CN(C(=O)Nc1ccc(F)cc1)[C@@H](C)CO,-0.8,-0.1,-5.0,5.1
CCN1[C@@H]2Cn3c(ccc(/C=C/c4ccccc4)c3=O)[C@H]1[C@@H](C(=O)NC1Cc3ccccc3C1)[C@@H]2CO,.,0.0,32.1*,.
Cc1ccc(S(=O)(=O)N(C)C[C@H]2Oc3ccc(NS(=O)(=O)c4ccc(Cl)cc4)cc3CC(=O)N([C@@H](C)CO)C[C@H]2C)cc1,0.7,-1.0,26.6*,31.4
Nc1nonc1-c1nc2ccccc2n1Cc1ccc(F)cc1Cl,-1.0,.,.,116.0*
O=C(O)c1cccc(NC(=O)C2CCCO2)c1 (stereo not given),-0.8,.,.,4.0
COC(=O)C1=C(O)/C(=C\c2ccc(OCC(=O)Nc3ccccc3)cc2)N=C1C,-3.5,0.1,2.1,104.0*
C[C@H](CO)N1C[C@H](C)[C@@H](CN(C)CC2CCCCC2)Oc2ccc(NC(=O)Nc3ccc4c(c3)OCO4)cc2CC1=O,2.5,0.1,29.3*,-13.0
CCC(=O)N1[C@@H](CO)[C@@H](c2ccc(-c3ccccc3C)cc2)C12CN(C(C)=O)C2,.,0.5,60.1*,.
O=C(c1ccco1)N1CCCC(N2CCN(c3ccccc3F)CC2)C1 (stereo not given),1.0,-0.1,0.8,-3.6
C[C@@H]1CN([C@@H](C)CO)C(=O)Cc2cc(NC(=O)c3ccncc3)ccc2O[C@@H]1CN(C)CC1CC1,-2.7,-1.4,1.5,-16.1
Cc1cccc(OCC(O)Cn2ccnc2C)c1 (stereo not given),5.2,0.0,-1.7,-1.7
